Results filed as inconclusive are left out.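 How the source made its calls, unless noted: active means cell viability at or below a set limit in both duplicate runs, the limit being the all-compound median minus 4 SD (cut at about 23% in these data, passing the limit was not always enough); inconclusive means no clear call, values can overlap the other calls; inactive means the rest.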
Tests used:
[1] = S. cerevisiae growth inhibition in permissive medium (OD615), pilot counter-assay for S. cerevisiae lifespan shortening project, permissive growth control (AID 705;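 active means growth inhibition above 25% in both replicates, a cutoff set 3 SD above the mean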); conditions: OD615, 24 h, at 10 µM, stronger effect = higher value
Method in brief: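 Test system: Saccharomyces cerevisiae strain carrying genetically modified DeaD replicative-lifespan system; buffer or medium: SC raffinose/galactose permissive medium; dosing: one dose 10 µM, DMSO 0.25% final; times: 24 h exposure, 30 °C; measured by: OD at 615 nm; read-out basis: growth inhibition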

[2] = S. cerevisiae growth inhibition in restrictive medium, OD615, pilot screen, restrictive growth control, yeast lifespan reduction project (AID 706;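 active means growth inhibition above a set limit, 3 SD over mean compound inhibition, in both replicates, cut at about 43% in these data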;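 further: modified DeaD lifespan yeast strain shifted to restrictive glucose medium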); conditions: OD615, 48 h, at 10 µM, stronger effect = higher value
Method in brief: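 material = engineered S. cerevisiae DeaD strain | buffer or medium = glucose-based CSMM-D restrictive medium | dosing = one concentration, 10 µM final, 0.25% DMSO | schedule = 4 h pre-growth plus 48 h compound exposure, 30 °C | detection = OD615 absorbance reading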

[3] = doxorubicin toxicity protection in MRP-1 cells – H69AR cells, CellTiter-Glo, duplicate, MRP-1 activator project, pilot screen (AID 807;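 active means viability increase at or above a cutoff of the median across tested compounds plus 3 SD, cut at about 8.5% in these data, passing the limit was not always enough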;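 further: compound pretreatment 18-22 h then 72 h combined with doxorubicin; 0% = doxorubicin alone and 100% = vehicle without doxorubicin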); conditions: H69AR viability with doxorubicin, CellTiter-Glo luminescence; at 10 µM; stronger effect = higher value
[4] = viability of HCT116 without oncogenic beta-catenin – human colon tumor cells, pilot screen (AID 823); conditions: HCT116 beta-catenin knockout viability, CellTiter-Glo, 60 h; at 10 µM; stronger effect = lower value;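 further: 0% = wells killed by 20 µM Hyamine and 100% = untreated DMSO cell wells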
[5] = viability of PTEN-null HCT116 cells – cell-based, HCT116 clonal line, CellTiter-Glo, pilot screen (AID 824;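 active means viability at or below 27.92% in each of two runs, the all-compound median minus 4 SD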;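 further: 0% = 20 µM Hyamine control and 100% = vehicle cell control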); conditions: HCT116 PTEN-deleted viability, 60 h, at 10 µM, stronger effect = lower value
[6] = RAM pathway blockade in budding yeast – dse1pr::URA3 reporter, 5-FOA selection, pilot screen (AID 869;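 active means inhibition over a set limit, the all-compound mean plus 3 SD, in both replicate runs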;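 further: 0% = DMSO wells with no growth and 100% = 10 µM 1-NA-PP1 with full growth; RAM network block rescues cells from 5-FOA so hits raise OD615 growth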); conditions: S. cerevisiae dse1pr::URA3 5-FOA growth, OD615, 2 d; at 10 µM; stronger effect = higher value; strain carries analog-sensitive mutant Cbk1 kinase
[7] = RAM signaling pathway blockade in yeast – S. cerevisiae, Pdr1DBD-CYC8 efflux-inhibited sensitized strain, primary screen (AID 1298;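 active means RAM network inhibition above 8.4% in each of two replicates, 3 SD over the compound average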;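 further: 0% = DMSO untreated cells without growth and 100% = 10 µM 1-NA-PP1 full growth; higher means more yeast growth rescued from 5-FOA killing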); conditions: S. cerevisiae cbk1-as DSE1-URA3 strain, 5-FOA growth OD615, 2 d; at 50 µM; stronger effect = higher value

COc1ccc(Cc2nnc(SC)[nH]c2=O)cc1OC
inactive: growth inhibition [1] 0.615% | growth inhibition [2] -16.6% | viability increase [3] -1.67% | viability [4] 101% | viability [5] 99.4% | inhibition [6] 0.225% | RAM network inhibition [7] 1.41%

COc1ccc(N(CC(=O)NCc2cccnc2)S(=O)(=O)c2c(C)nn(C)c2C)cc1
inactive: growth inhibition [1] -19.9% | growth inhibition [2] -19.4% | viability increase [3] -1.49% | viability [4] 98.5% | viability [5] 95.2% | inhibition [6] 1.57% | RAM network inhibition [7] 7.6%

Cc1ccc(O)c(-c2cc(C(F)(F)C(F)F)nc(-c3ccccc3)n2)c1
inactive: growth inhibition [1] -21.9% | growth inhibition [2] -10.4% | viability increase [3] -5.33% | viability [4] 66.7% | viability [5] 73% | inhibition [6] 2.58% | RAM network inhibition [7] 7.06%

Cc1cc(C)nc(SCC(=O)Oc2ccc3oc(=O)cc(C)c3c2)n1
inactive: growth inhibition [1] -15.6% | growth inhibition [2] -10.1% | viability increase [3] -3.67% | viability [4] 97% | viability [5] 95.4% | inhibition [6] 1.63% | RAM network inhibition [7] 3.39%

CCC(=O)c1ccc(OCC(=O)Nc2nn3cnnc3s2)cc1
inactive: growth inhibition [1] -2.54% | growth inhibition [2] 8.22% | viability increase [3] 1% | viability [4] 104% | viability [5] 102% | inhibition [6] 1.27% | RAM network inhibition [7] 6.32%

O=C(NCCOC(=O)c1ccc(S(=O)(=O)N2CCOCC2)cc1)c1cccnc1
inactive: growth inhibition [1] -19.9% | growth inhibition [2] -9.85% | viability increase [3] -0.91% | viability [4] 89.8% | viability [5] 91.7% | inhibition [6] 2.44% | RAM network inhibition [7] 2.11%

O=C(CSc1nc2cc(Cl)ccc2s1)c1ccco1
inactive: growth inhibition [1] -10.9% | growth inhibition [2] 11.2% | viability increase [3] -4.44% | viability [4] 95% | viability [5] 93.8% | inhibition [6] -0.07% | RAM network inhibition [7] -1.19%

Cc1occc1-c1nc(-c2ccccn2)no1
inactive: growth inhibition [1] -14.3% | growth inhibition [2] 3.22% | viability increase [3] -4.5% | viability [4] 71.2% | viability [5] 67.7% | inhibition [6] 0.16% | RAM network inhibition [7] 1.6%

O=C(Nc1nccs1)c1cccc(S(=O)(=O)N2CCOCC2)c1
inactive: growth inhibition [1] -19.2% | growth inhibition [2] -11.8% | viability increase [3] -0.77% | viability [4] 92.8% | viability [5] 92.6% | inhibition [6] 1.83% | RAM network inhibition [7] 1.04%

Cc1ccccc1NC(=O)CN(C)S(=O)(=O)c1cccc2cccnc12
inactive: growth inhibition [1] -2.9% | growth inhibition [2] -1.7% | viability increase [3] -0.34% | viability [4] 105% | viability [5] 95.7% | inhibition [6] 1.74% | RAM network inhibition [7] 2.49%

Cc1cc(Nc2c(C)cccc2C)n2nc(C)nc2n1
inactive: growth inhibition [1] -4.35% | growth inhibition [2] 7.11% | viability increase [3] -0.85% | viability [4] 104% | viability [5] 111% | inhibition [6] 2.33% | RAM network inhibition [7] 0.16%

C/C(N)=C(/C#N)C(=O)CSc1n[nH]c(-c2ccccc2Br)n1
inactive: growth inhibition [1] -8.32% | growth inhibition [2] 8.69% | viability increase [3] 2.73% | viability [4] 110% | viability [5] 105% | inhibition [6] -0.48% | RAM network inhibition [7] -1.02%

CCOC(=O)N1CCN(C(c2ccc(C(C)C)cc2)c2sc3nc(C)nn3c2O)CC1 (stereo not drawn)
inactive: growth inhibition [1] -1.48% | growth inhibition [2] -10.5% | viability increase [3] 2.48% | viability [4] 102% | viability [5] 91% | inhibition [6] 0.2% | RAM network inhibition [7] 0.93%

Cn1c(=O)c2c(SCC(=O)c3ccccc3)nc(C3CC3)nc2n(C)c1=O
inactive: growth inhibition [1] 13.4% | growth inhibition [2] 7.46% | viability increase [3] -2.05% | viability [4] 76.8% | viability [5] 77.8% | inhibition [6] 1.17% | RAM network inhibition [7] -1.03%

O=C(CC12CC3CC(CC(C3)C1)C2)NCO
inactive: growth inhibition [1] 4.32% | growth inhibition [2] 5.98% | viability increase [3] 0.63% | viability [4] 100% | viability [5] 104% | inhibition [6] 1.92% | RAM network inhibition [7] -1.39%

CCOC(=O)c1sc(NC(=O)c2cccnc2)nc1C
inactive: growth inhibition [1] -7.2% | growth inhibition [2] -2% | viability increase [3] -3.19% | viability [4] 102% | viability [5] 97.7% | inhibition [6] 1.7% | RAM network inhibition [7] 1.1%

CN(C)c1nc(-c2ccccc2)c2cnn(Cc3ccccc3)c2n1
inactive: growth inhibition [1] -12.5% | growth inhibition [2] -3.25% | viability increase [3] -4.48% | viability [4] 83.8% | viability [5] 75.9% | inhibition [6] 1.59% | RAM network inhibition [7] 6.82%

CCOC(=O)N1CCN(c2ccc3nnnn3n2)CC1
inactive: growth inhibition [1] -4.75% | growth inhibition [2] 1.97% | viability increase [3] 0.77% | viability [4] 101% | viability [5] 101% | inhibition [6] 0.275% | RAM network inhibition [7] 0.43%

Cc1cc(Nc2cccc(F)c2)n2nc(C)nc2n1
inactive: growth inhibition [1] -13.6% | growth inhibition [2] -7.6% | viability increase [3] -2.42% | viability [4] 101% | viability [5] 94.4% | inhibition [6] 1.08% | RAM network inhibition [7] 5.28%

Nc1c(NCc2ccccc2F)c(=O)[nH]c(=O)n1Cc1ccccc1
inactive: growth inhibition [1] 0.38% | growth inhibition [2] -8.14% | viability increase [3] -1.53% | viability [4] 106% | viability [5] 100% | inhibition [6] 0.67% | RAM network inhibition [7] 1%

O=C1c2ccccc2C(O)N1Cc1ccc2c(c1)OCO2 (stereo not drawn)
inactive: growth inhibition [1] 4.13% | growth inhibition [2] -0.895% | viability increase [3] -0.74% | viability [4] 103% | viability [5] 106% | inhibition [6] 0.38% | RAM network inhibition [7] 1.6%

CC1Cc2nc(SCC(=O)N3CCCC3)n(C)c(=O)c2S1 (stereo not drawn)
inactive: growth inhibition [1] -3.58% | growth inhibition [2] -13.8% | viability increase [3] -3.27% | viability [4] 98.2% | viability [5] 87.9% | inhibition [6] 1.17% | RAM network inhibition [7] 5.83%

CC(=O)N1CCc2c(sc(NC(=O)CN3C(=O)CCC3=O)c2C(N)=O)C1
inactive: growth inhibition [1] -11.6% | growth inhibition [2] -14.8% | viability increase [3] -1.16% | viability [4] 100% | viability [5] 99.3% | inhibition [6] 1.53% | RAM network inhibition [7] 2.93%

CCCc1nc(N2CCN(C)CC2)c2sc(=S)n(-c3ccccc3)c2n1
inactive: growth inhibition [1] -8.52% | growth inhibition [2] 17.7% | viability increase [3] -2.47% | viability [4] 83.8% | viability [5] 82.6% | inhibition [6] 0.39% | RAM network inhibition [7] 6.13%

— PubChem BioAssay
